EP2 modulator – modulates human prostaglandin E2 receptor EP2 signaling; induction, % at 25 µM; EP2-expressing cells, cAMP HTRF FRET, PGE2 co-stimulation; AID 940; P43116; actives 0.83% (n = 260,000);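 active means compounds whose cAMP rise, as percent of the full-agonist control response, exceeds 60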;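 further: rat C6 glioma line stably carrying human EP2 under a CMV promoter; the protocol text gives 20 µM as final concentration; 100% = response of wells given 1 µM PGE2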
HKDC1 inh – HKDC1 (human) hexokinase inhibition; recombinant HKDC1, G6PDH/diaphorase resazurin coupled fluorescence; inhibition, % at 20 µM; actives 0.16% (n = 340,000); AID 493160;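 active means inhibition above about 35% when tested at 20 µM, limit read from the data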;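 further: plate controls were DMSO wells with enzyme for no effect and DMSO wells lacking enzyme for full effect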
Target sequence (Q2TB90 whole entry, looked up): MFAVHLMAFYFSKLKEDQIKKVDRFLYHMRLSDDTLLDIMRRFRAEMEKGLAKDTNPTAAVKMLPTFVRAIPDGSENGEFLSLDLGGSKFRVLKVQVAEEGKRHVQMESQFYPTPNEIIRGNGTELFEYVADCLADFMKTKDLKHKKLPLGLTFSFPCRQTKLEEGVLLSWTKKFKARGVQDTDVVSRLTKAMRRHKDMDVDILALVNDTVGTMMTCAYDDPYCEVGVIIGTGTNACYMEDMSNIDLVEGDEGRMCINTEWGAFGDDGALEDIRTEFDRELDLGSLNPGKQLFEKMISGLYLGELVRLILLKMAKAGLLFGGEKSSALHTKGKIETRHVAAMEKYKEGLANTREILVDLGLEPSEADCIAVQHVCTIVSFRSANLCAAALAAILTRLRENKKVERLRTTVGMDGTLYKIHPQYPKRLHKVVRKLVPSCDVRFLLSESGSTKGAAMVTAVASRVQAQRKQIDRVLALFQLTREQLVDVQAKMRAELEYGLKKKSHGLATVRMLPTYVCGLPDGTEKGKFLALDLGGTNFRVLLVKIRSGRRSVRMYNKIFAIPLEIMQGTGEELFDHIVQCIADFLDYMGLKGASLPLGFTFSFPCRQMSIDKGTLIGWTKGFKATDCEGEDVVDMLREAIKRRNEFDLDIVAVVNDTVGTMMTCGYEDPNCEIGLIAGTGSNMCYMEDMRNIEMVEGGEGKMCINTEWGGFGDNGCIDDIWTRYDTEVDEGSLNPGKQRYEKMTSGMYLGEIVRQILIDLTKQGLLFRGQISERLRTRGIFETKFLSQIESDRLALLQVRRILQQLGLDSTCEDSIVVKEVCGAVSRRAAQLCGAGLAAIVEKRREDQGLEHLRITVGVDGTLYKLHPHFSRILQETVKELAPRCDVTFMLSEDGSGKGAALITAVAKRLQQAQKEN
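Test system: recombinant HKDC1 (HK5) hexokinase enzyme, produced in-house / Doses: 20 µM test compound, 1% DMSO / Timing: 90 min, room temperature / Detection: G6PDH/diaphorase-coupled fluorescence, 1 mM NADP, 100 µM resazurin, 525/613 nm / Control set: DMSO wells with and without enzyme mix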
Tb hexokinase – T. brucei hexokinase 1 inhibition. recombinant TbHK1, G6PDH-coupled NADH A340. inhibition, % at 10 µM. actives 0.11% (n = 220,000);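 active means inhibition of 50% or more in the single-dose primary screen; inactive means inhibition below 50%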
PfGluPho inh – PfG6PD (Plasmodium falciparum) enzyme inhibition. PfGluPho enzyme, NADPH resazurin-diaphorase fluorescence. inhibition, % at 20 µM. actives 0.78% (n = 350,000). AID 504690;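 active means inhibition reaching at least a set limit at 20 µM in the primary screen, cut at about 59% in these data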;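 further: 0% = DMSO wells with substrate and 100% = DMSO wells lacking glucose-6-phosphate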
PGE2 EP2 inh – blocks the human prostaglandin E2 receptor EP2 | C6 glioma cells expressing human EP2, cAMP TR-FRET; cells stimulated with saturating PGE2 | inhibition, % at 25 µM | actives 0.52% (n = 260,000) | P43116 | AID 1422;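 active means percent inhibition above 40 after rounding to a whole number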;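 further: rat C6 glioma host cells with rolipram phosphodiesterase inhibitor present; the protocol text gives 20 µM as final concentration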
PHOSPHO1 block – blocks human PHOSPHO1 phosphatase activity | recombinant PHOSPHO1, absorbance phosphatase assay | Q8TCT1 | inhibition, % at 13.3 µM | actives 1.1% (n = 290,000); in the data active means inhibition above about 60%
PfGluPho conf – PfG6PD inhibition, single-dose confirmed | shares compounds with PfGluPho inh | recombinant PfGluPho, NADPH-diaphorase-resazurin fluorescence | inhibition, % at 20 µM | actives 34% (n = 2,400);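 active means inhibition of at least 50% at 20 µM in any single replicate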;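 further: 0% = DMSO with substrate and 100% = DMSO lacking glucose-6-phosphate substrate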
Diaphorase 10uM – inhibits diaphorase or oxidizes, flagging false PfG6PD hits. shares compounds with PfGluPho inh. AID 504862. diaphorase-coupled resazurin reduction, fluorescence, NADPH 10 uM. inhibition, % at 20 µM. actives 39% (n = 820);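 active means average inhibition reaching 50% or more with the compound at 20 µM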;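 further: resorufin red fluorescence formed as diaphorase reduces resazurin using NADPH; 0% = DMSO with enzyme and 100% = DMSO without enzyme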
Diaphorase 30uM – diaphorase inhibition or oxidation at 30 uM NADPH; AID 504863; inhibition, % at 20 µM; actives 29% (n = 820); Diaphorase/resazurin coupled assay, resorufin fluorescence; shares compounds with PfGluPho inh;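 active means inhibition averaging 50% or more, tested at 20 µM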;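 further: 0% = DMSO with enzyme and 100% = DMSO wells lacking diaphorase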
The depositor's hits bear a star. The list is not random: actives were taken first. Their share in the collection is about 2.5%.

Screening Cc1ccc(NC(=O)c2cc([N+](=O)[O-])ccc2N2CCOCC2)cc1S(=O)(=O)N(C)C returned EP2 modulator -26, HKDC1 inh 3, Tb hexokinase -26, PfGluPho inh 78*, PGE2 EP2 inh 6, PHOSPHO1 block 19 and PfGluPho conf 35.
COc1ccc(-c2n[nH]c(=S)n2-c2cc(OC)ccc2OC)cc1 was read as EP2 modulator 32, HKDC1 inh 0, Tb hexokinase -8, PfGluPho inh 54, PGE2 EP2 inh 2 and PHOSPHO1 block -69.
O=C(Nc1ccccc1)c1nnsc1S(=O)c1ccc(Cl)cc1 (stereo not given) was read as EP2 modulator -26, HKDC1 inh 17, Tb hexokinase 1, PfGluPho inh 64*, PGE2 EP2 inh 142*, PHOSPHO1 block 93* and PfGluPho conf 18.
Cn1c(SCC(=O)Nc2cccc(NC(=O)C3CCCCC3)c2)nnc1-c1cccnc1 was read as EP2 modulator -6 and PGE2 EP2 inh 14.
For Cc1ccc(S(=O)(=O)N(CC(=O)NCc2ccco2)Cc2ccccc2F)cc1 the results were EP2 modulator 22, HKDC1 inh 1, Tb hexokinase -1, PfGluPho inh 72*, PGE2 EP2 inh 16, PHOSPHO1 block -7 and PfGluPho conf 33.
`O=[N+]([O-])c1ccc(Oc2cccc3cccnc23)c(Cl)c1` gave HKDC1 inh 4, PfGluPho inh 111*, PHOSPHO1 block 24, PfGluPho conf 80*, Diaphorase 10uM 72* and Diaphorase 30uM 60*.
Screening COC(=O)c1ccccc1C(=O)c1ccc2c(c1)NC(=O)CO2 returned EP2 modulator -22, HKDC1 inh 1, Tb hexokinase -7, PfGluPho inh 68*, PGE2 EP2 inh 3, PHOSPHO1 block 33 and PfGluPho conf 35.
Screening O=C(CSc1nnc(CNc2ccc(F)cc2)o1)Nc1cccc2ccccc12 returned EP2 modulator -39 and PGE2 EP2 inh 13.
CC(=O)c1sc(NCc2ccc(C)cc2)nc1C was read as HKDC1 inh -4, PfGluPho inh -16 and PHOSPHO1 block 28.
CC(=O)Nc1ccc(S(=O)(=O)NCCSc2nnc3c(n2)[nH]c2c(C)cc(C)cc23)cc1 was read as EP2 modulator -24 and PGE2 EP2 inh 7.
Cc1onc(-c2ccccc2)c1C(=O)NNC(=O)c1ccccc1 was read as HKDC1 inh 3 and PfGluPho inh -12.
For COc1ccc(NC(=O)c2nc3ccccc3s2)cc1 the results were EP2 modulator -12, HKDC1 inh 1, Tb hexokinase -10, PfGluPho inh 79*, PGE2 EP2 inh 9, PHOSPHO1 block -11 and PfGluPho conf 16.
For CCNC(=S)N/N=C/c1cccc(OCc2c(F)cccc2Cl)c1 the results were EP2 modulator -3, HKDC1 inh -3, Tb hexokinase 1, PfGluPho inh 60*, PGE2 EP2 inh 12, PHOSPHO1 block -48 and PfGluPho conf -22.
`Cc1ccc(S(=O)(=O)Oc2cccc(/C=N/n3cnnc3)c2)cc1` gave EP2 modulator -20, HKDC1 inh -1, Tb hexokinase 38, PfGluPho inh 77*, PGE2 EP2 inh 4, PHOSPHO1 block 2 and PfGluPho conf 37.
For CCCc1nc(SCc2ccc(Cl)cc2Cl)n[nH]1 the results were EP2 modulator 21, HKDC1 inh 1, Tb hexokinase -4, PfGluPho inh 72*, PGE2 EP2 inh 6, PHOSPHO1 block 4 and PfGluPho conf 44.
For CCC(=O)OCCNc1cc(Sc2nc3ccccc3[nH]2)c2nonc2c1[N+](=O)[O-] the results were EP2 modulator -4, HKDC1 inh 8, Tb hexokinase -11, PfGluPho inh 51, PGE2 EP2 inh 8 and PHOSPHO1 block -6.
`Cc1ccc2cc(C(c3nnnn3Cc3ccccc3)N3CCc4ccccc4C3)c(=O)[nH]c2c1C` (stereo not given) gave EP2 modulator 41 and PGE2 EP2 inh 8.
For O=S(=O)(Nc1c(O)ccc2ccccc12)c1ccccc1 the results were HKDC1 inh 32, PfGluPho inh 75*, PfGluPho conf 52*, Diaphorase 10uM 25 and Diaphorase 30uM 22.
Screening COc1ccc(S(=O)(=O)N2CCC(O)(c3ccc(Cl)cc3)CC2)cc1 returned EP2 modulator -41, HKDC1 inh -3, Tb hexokinase -2, PfGluPho inh -12, PGE2 EP2 inh 11 and PHOSPHO1 block 5.
Screening CC(=O)c1cn(CCOc2ccc(C)cc2)c2ccccc12 returned EP2 modulator -53 and PGE2 EP2 inh 7.
Screening CC1(C)CC(=O)C2=C(C1)NC1=C(C(=O)c3ccccc31)C2c1ccc(Cl)cc1 (stereo not given) returned EP2 modulator -28, HKDC1 inh 9, Tb hexokinase -4, PfGluPho inh 68*, PGE2 EP2 inh 8, PHOSPHO1 block -44 and PfGluPho conf 14.
CCOc1ccc(-n2c(SCc3cc(=O)oc4cc(C)ccc34)nnc2-c2cccnc2)cc1 was read as EP2 modulator -3, HKDC1 inh -4, Tb hexokinase -5, PfGluPho inh 16, PGE2 EP2 inh 6 and PHOSPHO1 block 4.
`CN1CCc2c(sc(/N=C/c3c[nH]c4ccccc34)c2C(N)=O)C1` gave EP2 modulator -38, HKDC1 inh 5, Tb hexokinase -20, PfGluPho inh 67*, PGE2 EP2 inh 11, PHOSPHO1 block 16 and PfGluPho conf -2.
Screening COc1ccc(/C=N/Nc2nnc(C)n2N)cc1OC returned EP2 modulator -3, HKDC1 inh 5, Tb hexokinase -16, PfGluPho inh 61*, PGE2 EP2 inh 6, PHOSPHO1 block -28 and PfGluPho conf 7.
For Cc1nc2sc3c(c2c2nnc(SCc4ccccn4)n12)CCCC3 the results were EP2 modulator -11 and PGE2 EP2 inh 8.
For O=C1c2ccccc2C(=O)N1OS(=O)(=O)c1ccccc1 the results were EP2 modulator -88, Tb hexokinase -3, PGE2 EP2 inh 16 and PHOSPHO1 block -2.
`COc1ccc(C(=O)Nc2nc3ccccc3s2)c(OC)c1` gave HKDC1 inh 3, PfGluPho inh 76* and PfGluPho conf 13.
`COc1ccc(NC(=O)c2cc3ccccn3n2)cc1` gave EP2 modulator 7, HKDC1 inh 0, Tb hexokinase -6, PfGluPho inh 64*, PGE2 EP2 inh 10, PHOSPHO1 block -1 and PfGluPho conf 33.
`Cn1c(SCCC#N)nnc1-c1ccc(F)cc1` gave EP2 modulator 39, Tb hexokinase -2, PGE2 EP2 inh 1 and PHOSPHO1 block -67.
Screening CCN1c2ccccc2C(=C2SC(C(=O)OC)=C(C(=O)OC)S2)C(=S)C1(C)C returned EP2 modulator 33 and PGE2 EP2 inh 5.

High-throughput results deposited in PubChem by several laboratories.
